Reference: ChEMBL document CHEMBL1121371, “Antihypertensive 5,6-diarylpyridazin-3-ones” (1980)
Where “and” joins values, the source holds several entries; their conditions need not be identical. Identical values can stand only once.

How the values were obtained:
Rattus norvegicus [1] = assay: Antihypertensive activity in spontaneously hypertensive rats was measured as average blood pressure at 10 mg/kg, p.o. before predose; assay type: functional; conditions: route oral
In short: (§1)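 Spontaneously hypertensive rats aged 12 to 16 weeks, in groups of five with systolic pressure of 170 mmHg or more. Oral dosing as a solution or suspension in 0.25% methylcellulose, 5 mL/kg, with a vehicle control group. Tail-cuff systolic pressure was read predose and 4 and 24 h after each of two doses. Values were compared with predose by Student's t test.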

Rattus norvegicus [2] = assay: Antihypertensive activity in spontaneously hypertensive rats was measured as average blood pressure at 10 mg/kg, p.o. after 24 hours of postdose-1; assay type: functional; conditions: route oral; in short: as §1
Rattus norvegicus [3] = assay: Antihypertensive activity in spontaneously hypertensive rats was measured as average blood pressure at 10 mg/kg, p.o. after 24 hours of postdose-2; assay type: functional; conditions: route oral; in short: as §1
Rattus norvegicus [4] = assay: Antihypertensive activity in spontaneously hypertensive rats was measured as average blood pressure at 10 mg/kg, p.o. after 4 hours of postdose-1.; assay type: functional; conditions: route oral; in short: as §1
Rattus norvegicus [5] = assay: Antihypertensive activity in spontaneously hypertensive rats was measured as average blood pressure at 10 mg/kg, p.o. after 4 hours of postdose-2; assay type: functional; conditions: route oral; in short: as §1
Rattus norvegicus [6] = assay: Antihypertensive activity in […] hypertensive rats was measured as average blood pressure at 50 mg/kg, p.o. before predose; assay type: functional; conditions: route oral
Rattus norvegicus [7] = assay: Antihypertensive activity in spontaneously hypertensive rats was measured as average blood pressure at 100 mg/kg, p.o. after 24 hours of postdose-1.; assay type: functional; conditions: route oral; in short: as §1
Rattus norvegicus [8] = assay: Antihypertensive activity in spontaneously hypertensive rats was measured as average blood pressure at 100 mg/kg, po after 24 hours of postdose-2; assay type: functional; in short: as §1
Rattus norvegicus [9] = assay: Antihypertensive activity in […] hypertensive rats was measured as average blood pressure at 100 mg/kg, p.o. after 24 hours of postdose-1; assay type: functional; conditions: route oral
Rattus norvegicus [10] = assay: Antihypertensive activity in […] hypertensive rats was measured as average blood pressure at 100 mg/kg, p.o. after 24 hours of postdose-2; assay type: functional; conditions: route oral
Rattus norvegicus [11] = assay: Antihypertensive activity in […] hypertensive rats was measured as average blood pressure at 100 mg/kg, p.o. after 4 hours of postdose-1; assay type: functional; conditions: route oral
Rattus norvegicus [12] = assay: Antihypertensive activity in […] hypertensive rats was measured as average blood pressure at 100 mg/kg, p.o. after 4 hours of postdose-1.; assay type: functional; conditions: route oral
Rattus norvegicus [13] = assay: Antihypertensive activity in […] hypertensive rats was measured as average blood pressure at 100 mg/kg, po after 4 hours of postdose-2; assay type: functional
Rattus norvegicus [14] = assay: Antihypertensive activity in […] hypertensive rats was measured as average blood pressure at 100 mg/kg, p.o. before predose; assay type: functional; conditions: route oral
Rattus norvegicus [15] = assay: Antihypertensive activity in […] hypertensive rats was measured as average blood pressure at 50 mg/kg, p.o. after 24 hours of postdose-1; assay type: functional; conditions: route oral
Rattus norvegicus [16] = assay: Antihypertensive activity in spontaneously hypertensive rats was measured as average blood pressure at 30 mg/kg, p.o. after 24 hours of postdose-1; assay type: functional; conditions: route oral; in short: as §1
Rattus norvegicus [17] = assay: Antihypertensive activity in spontaneously hypertensive rats was measured as average blood pressure at 30 mg/kg, p.o. after 24 hours of postdose-2; assay type: functional; conditions: route oral; in short: as §1
Rattus norvegicus [18] = assay: Antihypertensive activity in spontaneously hypertensive rats was measured as average blood pressure at 30 mg/kg, po after 4 hours of postdose-1.; assay type: functional; in short: as §1
Rattus norvegicus [19] = assay: Antihypertensive activity in spontaneously hypertensive rats was measured as average blood pressure at 30 mg/kg, p.o. after 4 hours of postdose-2; assay type: functional; conditions: route oral; in short: as §1
Rattus norvegicus [20] = assay: Antihypertensive activity in spontaneously hypertensive rats was measured as average blood pressure at 30 mg/kg, p.o. before predose; assay type: functional; conditions: route oral; in short: as §1
Rattus norvegicus [21] = assay: Antihypertensive activity in […] hypertensive rats was measured as average blood pressure at 50 mg/kg, p.o. after 24 hours of postdose-2; assay type: functional; conditions: route oral
Rattus norvegicus [22] = assay: Antihypertensive activity in […] hypertensive rats was measured as average blood pressure at 50 mg/kg, p.o. after 4 hours of postdose-1; assay type: functional; conditions: route oral
Rattus norvegicus [23] = assay: Antihypertensive activity in […] hypertensive rats was measured as average blood pressure at 50 mg/kg, p.o. after 4 hours of postdose-2; assay type: functional; conditions: route oral
Rattus norvegicus [24] = assay: Antihypertensive activity in spontaneously hypertensive rats was measured as average blood pressure at 100 mg/kg, p.o. after 4 hours of postdose; assay type: functional; conditions: route oral; in short: as §1
Rattus norvegicus [25] = assay: Antihypertensive activity in spontaneously hypertensive rats was measured as average blood pressure at 100 mg/kg, p.o. after 4 hours of postdose-2; assay type: functional; conditions: route oral; in short: as §1
Rattus norvegicus [26] = assay: Antihypertensive activity in spontaneously hypertensive rats was measured as average blood pressure at 100 mg/kg, p.o. before predose; assay type: functional; conditions: route oral; in short: as §1
Rattus norvegicus [27] = assay: Antihypertensive activity in spontaneously hypertensive rats was measured as increase in heart rate at 10 mg/kg peroral dose; (+)=Increased heart rate; assay type: functional, organism-based; design: dose 10 mg/kg
Rattus norvegicus [28] = assay: Antihypertensive activity in spontaneously hypertensive rats was measured as increase in heart rate at 30 mg/kg peroral dose; (+)=Increased heart rate; assay type: functional, organism-based; design: dose 30 mg/kg
Rattus norvegicus [29] = assay: Antihypertensive activity in spontaneously hypertensive rats was measured as increase in heart rate at 100 mg/kg peroral dose; (+)=Increased heart rate; assay type: functional, organism-based; design: dose 100 mg/kg
Rattus norvegicus [30] = assay: Antihypertensive activity in DOCA hypertensive rats was measured as average blood pressure at 25 mg/kg, po before predose
Rattus norvegicus [31] = assay: Antihypertensive activity in DOCA hypertensive rats was measured as average blood pressure at 10 mg/kg, p.o. before predose; conditions: route oral
Rattus norvegicus [32] = assay: Antihypertensive activity in DOCA hypertensive rats was measured as average blood pressure at 10 mg/kg, p.o. after 4 hours of postdose-2; conditions: route oral
Rattus norvegicus [33] = assay: Antihypertensive activity in DOCA hypertensive rats was measured as average blood pressure at 25 mg/kg, p.o. after 4 hours of postdose-2; conditions: route oral
Rattus norvegicus [34] = assay: Antihypertensive activity in DOCA hypertensive rats was measured as average blood pressure at 10 mg/kg, p.o. after 24 hours of postdose-1; conditions: route oral
Rattus norvegicus [35] = assay: Antihypertensive activity in DOCA hypertensive rats was measured as average blood pressure at 10 mg/kg, p.o. after 24 hours of postdose-2; conditions: route oral
Rattus norvegicus [36] = assay: Antihypertensive activity in DOCA hypertensive rats was measured as average blood pressure at 10 mg/kg, p.o. after 4 hours of postdose-1.; conditions: route oral
Rattus norvegicus [37] = assay: Antihypertensive activity in DOCA hypertensive rats was measured as average blood pressure at 25 mg/kg, p.o. after 24 hours of postdose-1; conditions: route oral
Rattus norvegicus [38] = assay: Antihypertensive activity in DOCA hypertensive rats was measured as average blood pressure at 25 mg/kg, p.o. after 24 hours of postdose-2; conditions: route oral

## CC(=O)c1c(-c2ccc(Cl)cc2)c(-c2ccc(Cl)cc2)nn(CCO)c1=O
Rattus norvegicus [1]
  BP: 202 mmHg
Rattus norvegicus [2]
  BP: 203 mmHg
Rattus norvegicus [3]
  BP: 197 mmHg
Rattus norvegicus [4]
  BP: 187 mmHg
Rattus norvegicus [5]
  BP: 191 mmHg
Rattus norvegicus [6]
  BP: 224 mmHg
Rattus norvegicus [7]
  BP: 185 mmHg
Rattus norvegicus [8]
  BP: 193 mmHg
Rattus norvegicus [9]
  BP: 178 mmHg and 125 mmHg
Rattus norvegicus [10]
  BP: 195 mmHg and 130 mmHg
Rattus norvegicus [11]
  BP: 169 mmHg
Rattus norvegicus [12]
  BP: 123 mmHg
Rattus norvegicus [13]
  BP: 164 mmHg and 127 mmHg
Rattus norvegicus [14]
  BP: 222 mmHg and 125 mmHg
Rattus norvegicus [15]
  BP: 184 mmHg
Rattus norvegicus [16]
  BP: 192 mmHg
Rattus norvegicus [17]
  BP: 206 mmHg
Rattus norvegicus [18]
  BP: 200 mmHg
Rattus norvegicus [19]
  BP: 164 mmHg
Rattus norvegicus [20]
  BP: 213 mmHg
Rattus norvegicus [21]
  BP: 213 mmHg
Rattus norvegicus [22]
  BP: 171 mmHg
Rattus norvegicus [23]
  BP: 182 mmHg
Rattus norvegicus [24]
  BP: 173 mmHg
Rattus norvegicus [25]
  BP: 174 mmHg
Rattus norvegicus [26]
  BP: 218 mmHg
Rattus norvegicus [27]
  Heart rate: Increased heart rate
Rattus norvegicus [28]
  Heart rate: Increased heart rate
Rattus norvegicus [29]
  Heart rate: Increased heart rate
Rattus norvegicus [30]
  BP: 235 mmHg
Rattus norvegicus [31]
  BP: 224 mmHg
Rattus norvegicus [32]
  BP: 188 mmHg
Rattus norvegicus [33]
  BP: 188 mmHg
Rattus norvegicus [34]
  BP: 192 mmHg
Rattus norvegicus [35]
  BP: 210 mmHg
Rattus norvegicus [36]
  BP: 191 mmHg
Rattus norvegicus [37]
  BP: 191 mmHg
Rattus norvegicus [38]
  BP: 208 mmHg
